Screens from PubChem BioAssay.
Shown are actives, neighbours in structure and some others; about 2.2% of the full set was active somewhere.
NS3 helicase inh – inhibitors of Hepatitis C virus NS3 helicase. inhibition, % at 10.9 µM. NS3 helicase DNA unwinding, Cy5 molecular beacon fluorescence. 0.56% of 290,000 active;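 active = inhibition above the mean of all tested compounds plus 3 SD, set per campaign, cut at about 35% in these data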
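Assay system: hepatitis C virus NS3 helicase domain fragment enzyme. Also added: annealed dual-labelled DNA beacon duplex, ATP-started. Timing: 1 h reaction at 25 °C, ATP-initiated. Technique: Cy5 fluorescence at 0 and 60 min, beacon hairpin quenching. Evaluation: % inhibition of unwinding. Replication: one well per compound.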
HCV core dimer – blocks dimerization of HCV core protein; 0.33% of 300,000 active; TR-FRET GST/Flag-core106 dimerization, 1536-well; inhibition, % at 5 µM;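 active = inhibition above the mean of all tested compounds plus 3 SD, set per screening campaign, cut at about 45% in these data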
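Assay system – GST-tagged and Flag-tagged HCV core protein residues 1-106 · Quantity – core106 proteins, GST 13.5 nM and Flag 17 nM · Benchmarks – unlabelled core106 and no-GST-core106 wells · Read-out basis – percent inhibition of core106 dimerization signal · Detection – time-resolved FRET, ex 340 nm, em 617 and 671 nm · Schedule – 4 h at 22.5 °C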
GRK2 aptamer HTS – blocks RNA aptamer binding to human GRK2 | P25098 | bead flow cytometry, FAM-aptamer displacement from GRK2 | inhibition of aptamer binding, % at 10 µM | 0.59% of 330,000 active;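 active = inhibition of aptamer binding above 40%, roughly 3 SD of noise, on plates passing a quality check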;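 also: median bead fluorescence of bound FAM aptamer so fluorescent compounds give negative values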
DNA FID counter – fluorescent intercalator displacement, NS3 helicase counter-screen; inhibition, % at 7.9 µM; AID 1845; 0.17% of 290,000 active; DNA fluorescent intercalator displacement, fluorescence; in the data active = inhibition above about 37%;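 also: higher means more ethidium bromide displaced from hairpin DNA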
DAGLB inhibitor – diacylglycerol lipase beta (human) inhibition; Q8NCG7; HEK293T DAGLB membrane lysate, EnzChek fluorogenic substrate; inhibition, % at 5.17 µM; 0.059% of 340,000 active; in the data active = inhibition above about 34%
GPR7 antag – blocks human GPR7 receptor signaling. GPR7-expressing cells, fluorescence antagonist assay. inhibition, % at 4.4 µM. 1.1% of 290,000 active. P48145; in the data active = inhibition above about 16%, passing the limit was not always enough;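 also: cells stimulated with the agonist NPW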
Target sequence (P48145 whole entry, looked up): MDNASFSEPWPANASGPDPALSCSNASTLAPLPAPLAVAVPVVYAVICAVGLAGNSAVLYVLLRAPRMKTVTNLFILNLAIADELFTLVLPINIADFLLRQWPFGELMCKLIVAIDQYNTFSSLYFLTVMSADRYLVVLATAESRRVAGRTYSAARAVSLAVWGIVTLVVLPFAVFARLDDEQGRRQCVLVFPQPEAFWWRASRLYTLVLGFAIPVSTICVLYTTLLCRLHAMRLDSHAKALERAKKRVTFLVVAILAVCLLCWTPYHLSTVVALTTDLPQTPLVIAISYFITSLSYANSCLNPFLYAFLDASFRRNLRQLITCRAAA
Of the large screens only hits and unclear results are named; the others gave an inactive call.

CCOc1ccc(-c2c(C)sc3nc[nH]c(=O)c23)cc1	none
CC(=O)Nc1ccc(/C=C(\C#N)C(=O)NC2CCCCC2C)cc1 (stereo unspecified)	GPR7 antag 20
CC(C)(C)/C=N/NC(=O)CNC(=O)c1ccc2c(c1)OCCO2	none
COc1ccc(NS(=O)(=O)c2cccc(NC(=O)c3ccc(Cl)nc3)c2)cc1	GPR7 antag 49.1
Cn1cccc1CC(=O)N/N=C/c1cc([N+](=O)[O-])ccc1Cl	HCV core dimer 48.1
CCn1nc(CC(C)C)cc1C(=O)N1CCCC(Nc2ccc(OC)cc2)C1 (stereo unspecified)	none
N#Cc1cccc(NC(=O)CSc2ccc3c4c(cccc24)C(=O)c2ccccc2-3)c1	HCV core dimer 66.5
Cc1nc(SCC(=O)Nc2nnc(C(C)C)s2)n[nH]1	none
C#CCOCCOCCOCCNc1nc(N2CCN(C(=O)[C@H](CCCCN)n3cc([C@@H](N)C(C)CC)nn3)CC2)nc(N2CCN(C(=O)[C@H](Cc3cc4ccccc4[nH]3)n3cc([C@@H](N)CC(C)C)nn3)CC2)n1 (stereo partly specified)	DNA FID counter 48
C#CCOCCOCCOCCNc1nc(N2CCN(C(=O)C(Cc3ccc(O)cc3)n3cc(C(N)CC(C)C)nn3)CC2)nc(N2CCN(C(=O)C(Cc3cc4ccccc4[nH]3)n3cc(C(N)Cc4ccc(O)cc4)nn3)CC2)n1 (stereo unspecified)	DNA FID counter 39.8 (no result: DAGLB inhibitor)
CCOC(=O)C1CCN(C(c2cccnc2)c2c(NC(=O)c3ccco3)sc(C)c2C)CC1 (stereo unspecified)	GPR7 antag 27
CC(c1ccccc1)N1C(=O)c2ccc(C(=O)Nc3ccccc3C(=O)O)cc2C1=O (stereo unspecified)	DNA FID counter 43.1
COc1ccc(C(=O)Nc2cccc([N+](=O)[O-])c2)cc1Br	none
CCOc1cc(/C=C2\SC(=Nc3ccc(F)cc3)N(c3ccc(F)cc3)C2=O)ccc1OCC(=O)O	DNA FID counter 44 (no result: DAGLB inhibitor)
C=CCNc1nc2ccccc2nc1NS(=O)(=O)c1cccc(C)c1	none
CC(=NNC(=O)Cn1ccc(C(F)(F)F)n1)c1ccc(-n2ccnc2)cc1	none (no result: NS3 helicase inh, HCV core dimer, DNA FID counter, GPR7 antag)
Cc1cc([N+](=O)[O-])cc(C)c1OCC(=O)N/N=C/c1ccc(OC(=O)c2ccccc2Br)cc1	none
Cc1[nH]c2c(C)cccc2c1CCNC(=O)c1ccc2c(c1[N+](=O)[O-])C(=O)c1ccccc1C2=O	HCV core dimer 60
O=S(=O)(Nc1cccc(-c2cn3cccnc3n2)c1)c1ccc(-c2ccccc2)cc1	HCV core dimer 50
C#CCOCCOCCOCCNc1nc(N2CCN(C(=O)[C@H](Cc3cc4ccccc4[nH]3)n3cc([C@@H](N)C(C)CC)nn3)CC2)nc(N2CCN(C(=O)[C@H](CCCCN)n3cc([C@@H](N)CO)nn3)CC2)n1 (stereo partly specified)	DNA FID counter 55.1 (no result: GRK2 aptamer HTS, DAGLB inhibitor)
COc1ccc(/C=C2\SC(N)=NC2=O)cc1	none (no result: HCV core dimer)
Cc1cccc(S(=O)(=O)Nc2nc3ccccc3nc2OC(C)C)c1	GRK2 aptamer HTS 58
Cn1c(N)c(C(=O)COC(=O)c2cc(-c3ccco3)nc3ccccc23)c(=O)n(Cc2ccccc2)c1=O	HCV core dimer 47 (no result: DAGLB inhibitor)
COc1ccc(C(=O)Nc2cc(C)nn2-c2cccc(F)c2)cc1	none
O=C(Cc1cccs1)Nc1nnc(SCc2cccc3ccccc23)s1	none
Cc1nc(C(N)=O)nc2ccccc12	none
CCOc1ccc(/C=C2\SC(=S)N(NS(=O)(=O)c3ccc(C)cc3)C2=O)cc1OC	none
Cc1cc(NC(=O)COC(=O)c2ccco2)no1	none
O=C(N/C(=C\c1ccc(Br)cc1)C(=O)N1CCOCC1)c1ccccc1Cl	none
CC(C)(O)C#Cc1ccc(CN2CCN(C3CCCCC3)C(CCO)C2)s1 (stereo unspecified)	none
CC(C)OC(=O)CSc1nc(N2CCOCC2)c2c(c1C#N)CC(C)(C)OC2	none
Cc1ccc(OCCC(=O)Nc2cc(S(=O)(=O)N3CCOCC3)ccc2N2CCCC2)cc1	none (no result: NS3 helicase inh, HCV core dimer, GRK2 aptamer HTS, DNA FID counter, GPR7 antag)
CCn1c2ccccc2c2cc(CNCCCN3CCOCC3)ccc21	DNA FID counter 47
O=c1cc(CSc2n[nH]c(-c3ccncc3)n2)nc2sccn12	HCV core dimer 52.7
O=C(Nc1cccc(S(=O)(=O)NC2=NCCCCC2)c1)c1cc(-c2ccco2)nc2ccccc12	HCV core dimer 69
CCN(CC(=O)Nc1ccc2c(c1)OCCO2)C(=O)C(C)Oc1ccc(Cl)cc1 (stereo unspecified)	none (no result: NS3 helicase inh, DNA FID counter, GPR7 antag)
CCN(C(=O)COC(=O)c1ccccc1Oc1ccccc1)c1c(N)n(Cc2ccccc2)c(=O)[nH]c1=O	none (no result: NS3 helicase inh, HCV core dimer, GRK2 aptamer HTS, DNA FID counter, GPR7 antag)
CC(=O)/C(=N/Nc1ccccc1)Sc1nnc(C(O)c2ccccc2)n1-c1ccccc1 (stereo unspecified)	GPR7 antag 23.7
Clc1ccc(OCCN2CCN(c3ncnc4sccc34)CC2)cc1	GPR7 antag 20
NS(=O)(=O)c1ccc(CCNC(=O)c2ccccc2F)cc1	none
